The list is not random: actives were taken first. Their share in the collection is about 1.4%.
PKA-R1A activ = activators of PKA-R1A complex; PKA-R1A dissociation, Cy5-IP20 fluorescence polarization; scaled: DMSO 0%, 113 µM cGMP 100%; activation, % at 11.4 µM; actives 0.083% (n = 340,000);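 active = percent activation above the mean of all tested compounds plus 3 SD, cut at about 19% in these data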;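 note: higher means more PKAc released from R1A so a rise in polarization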
SR-BI DiI inh = mouse SR-BI HDL lipid transfer inhibition. Q61009. ldlA[mSR-BI] CHO cells, DiI-HDL uptake fluorescence, 3 h. inhibition, % at 12.5 µM. actives 0.96% (n = 320,000). AID 488896;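 active = mean replicate inhibition of at least 70% and a set share of replicates each scoring 70 or more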;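 note: 0% = median of neutral control wells and 100% = median of positive control wells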
Target sequence (Q61009 whole entry, looked up): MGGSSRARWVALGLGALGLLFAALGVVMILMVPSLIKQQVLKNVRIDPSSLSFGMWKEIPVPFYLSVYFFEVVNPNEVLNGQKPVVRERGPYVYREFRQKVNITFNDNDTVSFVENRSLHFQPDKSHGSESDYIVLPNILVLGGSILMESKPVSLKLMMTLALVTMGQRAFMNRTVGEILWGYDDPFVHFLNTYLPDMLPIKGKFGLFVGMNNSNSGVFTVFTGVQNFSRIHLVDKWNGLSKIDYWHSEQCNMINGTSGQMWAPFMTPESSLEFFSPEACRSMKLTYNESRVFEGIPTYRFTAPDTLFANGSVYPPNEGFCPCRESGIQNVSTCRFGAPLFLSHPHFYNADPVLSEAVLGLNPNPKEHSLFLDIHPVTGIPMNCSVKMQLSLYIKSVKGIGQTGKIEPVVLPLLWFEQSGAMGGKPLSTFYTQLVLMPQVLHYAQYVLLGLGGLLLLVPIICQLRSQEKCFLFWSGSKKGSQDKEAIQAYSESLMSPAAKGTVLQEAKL
SR-BI uptake up = enhances SR-BI lipid uptake from DiI-HDL. CHO ldlA[mSR-BI] cells, DiI-HDL uptake fluorescence, 3 h; 100 = double the neutral-control signal. activation, % at 12.5 µM. actives 0.096% (n = 320,000);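 active = mean replicate activation of at least 60% and every replicate at or above 60%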;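 note: 0% = median plate neutral-control signal and 100% = twice that signal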
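Test system: SR-BI-overexpressing, LDLR-lacking CHO cells; Medium: Ham's F12 with 0.5% BSA, HEPES 25 mM, pH 7.4; Schedule: 3 h, 37 °C; Technique: bottom-read fluorescence, 550/595 nm.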
PKA-R2B act = activates the human PKA-R2B holoenzyme complex; actives 0.079% (n = 340,000); PKA-R2B holoenzyme dissociation, Cy5-IP20 fluorescence polarization; R2B truncated from residue 108, S112A mutant; 0% DMSO only, 100% 113 µM cGMP; activation, % at 11.4 µM; AID 504700;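 active = activation above a cutoff set at the mean over all compounds plus 3 SD, cut at about 18% in these data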;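 note: higher means more holoenzyme dissociation and a rise in polarization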
Vif inh = blocks HIV Vif function; HEK293T cells, Vif self-association by quenched fluorescence, imaging, 24 h; inhibition, % at 7.49 µM; actives 0.35% (n = 340,000); in the data active = inhibition above about 50%, passing the limit was not always enough
* = called active by the depositor; nt = no result given.

SMILES	PKA-R1A activ	SR-BI DiI inh	SR-BI uptake up	PKA-R2B act	Vif inh
COc1ccc(/C=N/Nc2nncc3ccccc23)c(OC)c1	-3	76*	-76	-9	2
NC(=S)N/N=C/c1ccc(-c2cc(Cl)c(Cl)cc2Cl)o1	10	82*	-82	-8	-3
Cc1ccc(N2CC(NS(=O)(=O)c3cccs3)CC2=O)cc1 (centres undefined)	1	27	-27	-7	-14
CC(C)(C)NC(=S)NNC(=O)c1ccncc1	-9	-185	185*	-6	nt
Cc1cc(N2CCC(C)CC2)n2nc(C)c(-c3ccccc3)c2n1	-18	75*	-75	-1	nt
N#C/C(=C\Nc1ccccc1O)c1nc2ccccc2o1	-9	113*	-113	5	-13
O=C(Nc1c(F)cccc1F)c1ccc2c(c1)CCN2S(=O)(=O)c1ccccc1	-6	39	-39	-14	23
Cc1ccc(NC(=O)c2csc(-c3ccccc3)c2C)cc1	-7	14	-14	-1	-2
COc1ccc(-c2csc(-c3cccnc3)n2)cc1C	-3	54	-41	0	115*
N=c1c(-c2nc3ccccc3[nH]2)cc(C(=O)c2ccco2)nn1-c1ccccc1	-4	73*	-73	-4	-9
Cc1cc(C)cc(OCC(=O)OCC(=O)NCCC2=CCCCC2)c1	5	-20	20	5	-4
N/C(=N\N=C\c1ccco1)SC1CC(=O)N(c2ccc(C(=O)O)cc2)C1=O (centres undefined)	-5	-60	60*	-1	9
Cc1ccc(C)c(NC(=O)CCN2CCCC(C)C2)c1 (centres undefined)	-2	-14	14	-7	-1
COc1ccc(Nc2nnc(-c3ccc(N4CCOCC4)c([N+](=O)[O-])c3)c3ccccc23)cc1	2	79*	-79	-8	-10
CCCn1c(N)c(N(CCOC)C(=O)c2ccc(F)cc2F)c(=O)[nH]c1=O	1	nt	nt	-9	-1
COc1ccc(N2CCN(C(=O)NCc3cccc(OC)c3)CC2)cc1	7	-2	2	-4	-4
CC1CCCC(C)N1C(=O)CSc1nnc(NC(=O)c2cccs2)s1 (centres undefined)	-16	-20	20	-3	109*
Cc1ccnc(NC(=O)COc2c(C)cc(C)cc2[N+](=O)[O-])c1	4	98*	-98	-3	1
COc1ccccc1/C=N/NC(=O)c1ccc(CN2C(=O)c3cccc4cccc2c34)cc1	4	89*	-89	-7	-12
C/C(=N\NC(=O)CNC(=O)c1ccc(F)cc1)c1ccco1	-5	-11	11	1	73*
Cc1cccc(C(=O)NCCC(=O)NCc2ccccc2F)c1	-12	-18	18	-7	13
C[C@H](CO)N1C[C@H](C)[C@@H](CN(C)C(=O)Nc2ccc(C(F)(F)F)cc2)Oc2c(NC(=O)CCC(F)(F)F)cccc2C1=O	1	76*	-76	1	-17
CCOC(=O)c1cc(OC(=O)c2ccccc2OC)n(-c2ccccc2)n1	-20	-16	16	0	78*
COc1cc(C2C3=C(COC3=O)Oc3cc4c(cc32)OCO4)cc(OC)c1OC (centres undefined)	2	3	-3	-3	0
CC(=O)NC1CC2CCCC(C1)N2C(=O)Nc1cccc(C)c1 (centres undefined)	-11	-26	26	-6	-1
SMILES	PKA-R1A activ	SR-BI DiI inh	SR-BI uptake up	PKA-R2B act	Vif inh
COc1cc(OC)cc(-c2c(-c3cccs3)c3cc(-c4ccc(OC)c(OC)c4)ccc3n2C)c1	-7	79*	-79	7	1
CCOC(=O)Nc1sc(C)c(C)c1C(=O)OCC	-2	8	-8	4	-6
COc1ccc(/C=C2\Sc3ccc(C(=O)NCc4cccnc4)cc3N(C)C2=O)cc1OC	-10	74*	-74	-19	4
Cc1ccc2c(c1)N(CC(=O)N1CCCC1)C(=O)CO2	-1	5	-5	2	4
Cc1nn2c(N3CCCC3)cc(C(C)C)nc2c1-c1ccccc1	4	74*	-74	0	5
CCN(CC)c1ccc(C(=O)N/N=C/c2ccccc2OC(F)F)cc1	-6	86*	-86	13	0
CC1(C(=O)Nc2ccc(Cl)c(Cl)c2)CCN1CCc1ccccc1 (centres undefined)	nt	nt	nt	nt	3
O=C(NNC(=O)c1cc(Cl)ccc1O)c1cccs1	3	89*	-89	-6	10
CCCCCCC(=O)Nc1nc(C)c(-c2csc(Nc3cc(Cl)ccc3C)n2)s1	-11	64	-64	2	0
